Laboratory results reported in ChEMBL document CHEMBL3046016, “Antifeedant and growth inhibitory effects of some neo-clerodane diterpenoids isolated from Clerodendron species (Verbenaceae) on Earias vitella and Spodoptera litura” (2003).

Assays:
Format in all cases: functional
Spodoptera litura [1] = assay: Insecticidal activity against pupal stage of Spodoptera litura in compound-treated castor leaves assessed as pupal mortality at 0.5 ug/cm2 relative to control
Earias vittella [2] = assay: Insecticidal activity against adult Earias vitella assessed as adult emergence at 0.5 ug/cm3 administered through artificial diet containing Abelmoschus esculentus seed powder (reference value: 88%)
Spodoptera litura [3] = assay: Insecticidal activity against adult Spodoptera litura in compound-treated castor leaves assessed as adult deformity at 0.5 ug/cm2 relative to control
Earias vittella [4] = assay: Insecticidal activity against third-instar larval stage of Earias vitella assessed as total larval duration time at 0.5 ug/cm3 administered through artificial diet containing Abelmoschus esculentus seed powder (reference value: 8.2 +/- 0.48 days)
Earias vittella [5] = assay: Insecticidal activity against pupal stage of Earias vitella assessed as pupal duration time at 0.5 ug/cm3 administered through artificial diet containing Abelmoschus esculentus seed powder (reference value: 6.4 +/- 0.21 days)
Spodoptera litura [6] = assay: Insecticidal activity against pupal stage of Spodoptera litura in compound-treated castor leaves assessed as pupal weight at 0.5 ug/cm2 (reference value: 302.4 +/- 5.9 mg)
Spodoptera litura [7] = assay: Antifeedant activity against third-instar larval stage of Spodoptera litura in compound-treated castor leaves assessed as decrease in diet consumption at 0.5 ug/cm2 after 24 hr by no-choice leaf disk assay relative to acetone-treated control; design: scale not given: the % may be the effect or the level left
Outline: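 Larvae were reared on castor leaves at 25 ± 2 °C. In a no-choice test, compound in acetone was painted on the abaxial side of castor leaf disks and air-dried. Five freshly molted third-instar larvae, starved 4 h, were placed per Petri dish with wet cotton. There were five replicates. After 24 h, consumed leaf area was read on a leaf area meter. %AF = 100 − (treated/control)×100.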

Spodoptera litura [8] = assay: Insecticidal activity against female adult Spodoptera litura in compound-treated castor leaves assessed as adult longevity time at 0.5 ug/cm2 (reference value: 10 +/- 0.63 days)
Earias vittella [9] = assay: Insecticidal activity against male adult Earias vitella assessed as adult longevity time at 0.5 ug/cm3 administered through artificial diet containing Abelmoschus esculentus seed powder (reference value: 8.2 +/- 0.4 days)
Spodoptera litura [10] = assay: Insecticidal activity against pupal stage of Spodoptera litura in compound-treated castor leaves assessed as pupal duration time at 0.5 ug/cm2 (reference value: 9.2 +/- 0.74 days)
Spodoptera litura [11] = assay: Insecticidal activity against third-instar larval stage of Spodoptera litura in compound-treated castor leaves assessed as total larval duration time at 0.5 ug/cm2 (reference value: 12.4 +/- 0.48 days)
Earias vittella [12] = assay: Insecticidal activity against female adult Earias vitella assessed as adult longevity time at 0.5 ug/cm3 administered through artificial diet containing Abelmoschus esculentus seed powder (reference value: 8.6 +/- 0.48 days)
Earias vittella [13] = assay: Insecticidal activity against adult Earias vitella assessed as adult deformity at 0.5 ug/cm3 administered through artificial diet containing Abelmoschus esculentus seed powder (reference value: 4%)
Earias vittella [14] = assay: Insecticidal activity against third-instar larval stage of Earias vitella assessed as larval mortality at 0.5 ug/cm3 administered through artificial diet containing Abelmoschus esculentus seed powder (reference value: 4%)
Earias vittella [15] = assay: Insecticidal activity against pupal stage of Earias vitella assessed as pupal weight at 0.5 ug/cm3 administered through artificial diet containing Abelmoschus esculentus seed powder (reference value: 88.2 +/- 4.01 mg)
Spodoptera litura [16] = assay: Insecticidal activity against adult Spodoptera litura in compound-treated castor leaves assessed as adult emergence at 0.5 ug/cm2 relative to control
Spodoptera litura [17] = assay: Insecticidal activity against male adult Spodoptera litura in compound-treated castor leaves assessed as adult longevity time at 0.5 ug/cm2 (reference value: 9.4 +/- 0.48 days)
Earias vittella [18] = assay: Insecticidal activity against pupal stage of Earias vitella assessed as pupal mortality at 0.5 ug/cm3 administered through artificial diet containing Abelmoschus esculentus seed powder (reference value: 8%)
Spodoptera litura [19] = assay: Insecticidal activity against third-instar larval stage of Spodoptera litura in compound-treated castor leaves assessed as larval mortality at 0.5 ug/cm2 relative to control
Earias vittella [20] = assay: Antifeedant activity against third-instar larval stage of Earias vitella assessed as decrease in diet consumption at 0.5 ug/cm3 administered through artificial diet containing Abelmoschus esculentus seed powder after 24 hr relative to acetone-treated control; design: scale not given: the % may be the effect or the level left
Outline: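 Artificial diet was modified Klein medium with bhendi (Abelmoschus esculentus) seed powder in place of alfalfa. Compound in acetone was mixed into bhendi meal 12 h before diet preparation so the solvent evaporated. One 3 g diet cube was given to five freshly molted third-instar larvae in a muslin-covered container. After 24 h the cubes were weighed. %AF = 100 − (treated/control)×100.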

Work on `C/C=C(\C)C(=O)O[C@H]1C[C@@H](OC(C)=O)[C@@]2(C(=O)OC)CO[C@H]3[C@@H](O)[C@@](C)([C@]45O[C@@]4(C)[C@@H]4C[C@H]5O[C@@H]5OC=C[C@@]54O)[C@H]4[C@]1(CO[C@]4(O)C(=O)OC)[C@@H]32` [AZADIRACHTIN A] yielded a mortality at 0.5 µg/cm2 (Spodoptera litura [1]) of 28%, an Activity (Earias vittella [2]) of 37% and an Activity (Spodoptera litura [3]) of 28.5%. The Time (Earias vittella [4]) was 11 days, the Time (Earias vittella [5]) was 8.4 days and the Activity (Spodoptera litura [6]) was 247.2 mg. It also gave an Activity (Spodoptera litura [7]) of 79.2%, a Time (Spodoptera litura [8]) of 7 days and a Time (Earias vittella [9]) of 6.6 days. The Time (Spodoptera litura [10]) was 11 days, the Time (Spodoptera litura [11]) was 13.9 days and the Time (Earias vittella [12]) was 6.8 days. The Activity (Earias vittella [13]) was 25%, the mortality (Earias vittella [14]) was 68% and the Activity (Earias vittella [15]) was 59.2 mg. The Activity (Spodoptera litura [16]) was 42.8%, the Time (Spodoptera litura [17]) was 7.2 days and the mortality (Earias vittella [18]) was 37.5%. For the same compound, the mortality at 0.5 µg/cm2 (Spodoptera litura [19]) was 78% and the Activity (Earias vittella [20]) was 79.2%.
